For assay [1], the target named is T1, Chromodomain Y-like protein (Homo sapiens, UniProt Q9Y232).
T1 sequence (Q9Y232 whole entry): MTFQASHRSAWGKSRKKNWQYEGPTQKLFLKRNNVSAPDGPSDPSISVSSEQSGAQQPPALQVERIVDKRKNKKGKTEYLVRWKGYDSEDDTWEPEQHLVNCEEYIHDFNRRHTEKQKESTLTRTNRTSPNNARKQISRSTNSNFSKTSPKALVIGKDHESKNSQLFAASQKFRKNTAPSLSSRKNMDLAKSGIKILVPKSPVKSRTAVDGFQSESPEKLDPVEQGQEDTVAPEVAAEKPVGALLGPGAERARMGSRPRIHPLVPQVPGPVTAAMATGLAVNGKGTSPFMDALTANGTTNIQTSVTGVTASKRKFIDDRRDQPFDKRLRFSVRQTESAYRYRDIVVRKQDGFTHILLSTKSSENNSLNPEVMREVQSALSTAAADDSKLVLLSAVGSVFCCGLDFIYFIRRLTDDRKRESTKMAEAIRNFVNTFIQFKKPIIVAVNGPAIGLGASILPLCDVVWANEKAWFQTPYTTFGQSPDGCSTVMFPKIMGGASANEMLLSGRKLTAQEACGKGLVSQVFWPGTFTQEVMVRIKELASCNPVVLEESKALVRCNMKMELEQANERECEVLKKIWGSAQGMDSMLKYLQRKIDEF
Description: Binding affinity to recombinant human N-terminal GST-tagged CDYL (1 to 60 residues) expressed in Escherichia coli […] by SPR analysis. In short, it runs like this:
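GST-tagged chromodomain expressed in E. coli BL21 with 0.2 mM IPTG at 28 °C for 6 h. Purified on GSTrap, tag removed with PreScission protease. Amine-coupled to CM5 chip at pH 4.0–4.5 (5000–10000 RU). Compound run as a 1.5- or 2-fold series from 100 µM in PBSP with 5% DMSO, 25 °C, 30 µL/min, 60 s association and 60 s dissociation.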
Background: In SPR one partner is held on a chip, and binding of the other changes the refractive index at the surface.

The target of assay [2] is T2, Testis-specific chromodomain protein Y 1 (Homo sapiens, UniProt Q9Y6F8).
T2 sequence (Q9Y6F8 whole entry): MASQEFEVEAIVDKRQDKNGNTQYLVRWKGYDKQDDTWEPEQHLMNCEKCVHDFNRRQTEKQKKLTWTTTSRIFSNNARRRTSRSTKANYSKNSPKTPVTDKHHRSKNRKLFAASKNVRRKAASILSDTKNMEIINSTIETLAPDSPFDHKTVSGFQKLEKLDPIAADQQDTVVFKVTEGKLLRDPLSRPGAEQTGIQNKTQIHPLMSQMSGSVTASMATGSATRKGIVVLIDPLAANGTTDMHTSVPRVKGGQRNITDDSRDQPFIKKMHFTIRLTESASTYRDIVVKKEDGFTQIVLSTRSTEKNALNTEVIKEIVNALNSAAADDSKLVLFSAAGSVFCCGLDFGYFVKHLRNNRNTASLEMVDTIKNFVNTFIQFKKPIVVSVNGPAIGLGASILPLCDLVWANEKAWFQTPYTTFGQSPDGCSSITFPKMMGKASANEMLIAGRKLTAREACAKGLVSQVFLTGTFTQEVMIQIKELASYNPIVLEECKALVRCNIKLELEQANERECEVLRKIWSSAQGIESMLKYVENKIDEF
As to the kind of experiment: Binding affinity to recombinant human N-terminal GST-tagged CDY1 (1 to 65 residues) expressed in Escherichia coli […] by SPR analysis. The essentials: (§1)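 Chromodomain expressed with N-terminal GST tag in E. coli BL21 (IPTG 0.2 mM at OD600 0.6–0.8, 28 C for 6 h), GSTrap purified, tag cleaved by PreScission protease, amine-coupled to CM5 chip at pH 4.0–4.5 (5000–10000 RU). […] Mean ± SD of at least two replicates, each in duplicate.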

The target of assay [3] is T3, Chromobox protein homolog 7 (Homo sapiens, UniProt O95931).
T3 sequence (O95931 whole entry): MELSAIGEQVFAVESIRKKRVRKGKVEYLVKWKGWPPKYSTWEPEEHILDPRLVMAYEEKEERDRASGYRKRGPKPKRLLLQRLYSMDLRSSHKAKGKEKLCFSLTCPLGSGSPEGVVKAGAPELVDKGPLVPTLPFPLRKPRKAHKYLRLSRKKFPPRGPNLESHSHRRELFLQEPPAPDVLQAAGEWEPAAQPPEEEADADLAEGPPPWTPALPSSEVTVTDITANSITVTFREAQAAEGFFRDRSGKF
As to the kind of experiment: Binding affinity to recombinant human N-terminal GST-tagged CBX7 (1 to 62 residues) expressed in Escherichia coli […] by SPR analysis. In short, it runs like this: as §1

Where only a bound is given, the exact number is not on record here.

Turning to `CN1CCc2c(sc3c2C(=O)N[C@@H](/C=C\c2ccccc2)N3)C1`, the Kd in assay [1] was found to be 55.6 µM.

As for `COc1ccc2oc(=O)n(CC(=O)c3c[nH]c4ccccc34)c2c1`, the dissociation constant Kd in assay [2] stood at 36.4 µM; in assay [1], 7.2 µM; in assay [3], 20.3 µM.

As to `CCN(CC)CCOC(=O)CCc1cccc2ccccc12`, the Kd in assay [1] worked out at 60.8 µM.

For `CN1C(=O)C(O)(CC(=O)c2cccc3ccccc23)c2ccccc21` (configuration not stated), the Kd in assay [2] was found to be 24.7 µM; in assay [1], 128 µM; in assay [3], 2.4 µM.

In the case of `CCN(CC)C1CCN(C(=O)Cn2c(=O)oc3ccccc32)CC1`, the Kd in assay [1] is 5.8 µM; in assay [3] it was 46.6 µM.

Consider `CN1C(=O)C(O)(CC(=O)c2ccc3ccccc3c2)c2ccccc21` (configuration not stated), for which the results for the Kd in assay [2], in assay [1] and in assay [3] were 28.9 µM, 19.4 µM and 5.1 µM, respectively.

Turning to `O=C(Cn1c(=O)oc2ccccc21)Nc1ccc2ccccc2c1`, the Kd in assay [2] amounted to 20.4 µM; in assay [1] it was 18.9 µM; in assay [3], 19.6 µM.

`O=C(Cn1c(=O)oc2ccccc21)N1CCC(N2CCOCC2)CC1`: the Kd in assay [2] turned out to be 21 µM; in assay [1] it was 25.9 µM; in assay [3] it was 5.6 µM.

Consider `O=C(Cn1c(=O)oc2ccccc21)N1CCC(N2CCCCC2)CC1`, for which the equilibrium dissociation constant (Kd) in assay [2] came out at 51.1 µM; in assay [1] it was 11.8 µM; in assay [3], 13.5 µM.

Regarding `COc1ccc(C(=O)Cn2c(=O)oc3ccccc32)cc1OC`, the results for the equilibrium dissociation constant (Kd) in assay [2], in assay [1] and in assay [3] were 23.8 µM, 14.6 µM and 48.5 µM, respectively.

Turning to `COc1cccc(C(=O)Cn2c(=O)oc3ccccc32)c1`, the Kd in assay [2] came out at 5.8 µM; in assay [1], 4.9 µM.

In the case of `COc1cccc(NC(=O)Cn2c(=O)oc3ccccc32)c1`, the Kd in assay [2] was determined as 1 µM; in assay [1], 7.3 µM; in assay [3] it was 14.8 µM.

On to `CCN(CC)C1CCN(C(=O)Cn2c(=O)oc3ccc(F)cc32)CC1`, for which the results for the Kd in assay [2], in assay [1] and in assay [3] were 4.5 µM, 2.8 µM and 2.8 µM, respectively.

As to `COc1cccc(C(=O)Cn2cnc3ccccc32)c1`, the Kd in assay [2] amounted to 4 µM; in assay [1], 10.1 µM.

On to `COc1ccc(C(=O)Cn2c(=O)oc3ccc(F)cc32)cc1OC`, for which the figures for the dissociation constant Kd in assay [2], in assay [1] and in assay [3] were 4.4 µM, 20.5 µM and 28.8 µM, respectively.

Take `C[C@@H](CN1CCCC1)OC(=O)c1ccc(Cl)cc1Cl`: the Kd in assay [1] stood at 271 µM.

In the case of `O=C(CN1C(=O)COc2ccccc21)c1ccc2ccccc2c1`, the dissociation constant Kd turned out to be 39.6 µM in assay [2], 52.5 µM in assay [1] and 26.5 µM in assay [3].

As for `O=C(Cn1c(=O)oc2cc(Br)ccc21)c1ccc2ccccc2c1`, the Kd was 1.7 µM in assay [2], 29 µM in assay [1] and 29.7 µM in assay [3].

`O=C(CN1C(=O)COc2ccccc21)c1c[nH]c2ccccc12`: the Kd in assay [2] was found to be 109 µM; in assay [1] it was 59.8 µM; in assay [3] it was 37.1 µM.

Regarding `CC(C)N1C(=O)[C@@](O)(CC(=O)c2cccc3ccccc23)c2ccccc21`, the Kd in assay [1] came to 55.3 µM.

With `O=C(Cn1c(=O)sc2cc([N+](=O)[O-])ccc21)c1c[nH]c2ccccc12`, the dissociation constant (Kd) stood at 14.4 µM in assay [2], 71.7 µM in assay [1] and 8.8 µM in assay [3].

On to `CCCC(=O)Nc1ccc(Cl)c(NC(=O)COc2ccccc2OC)c1`, for which, in assay [1], the Kd was found to be 14.2 µM.

As to `COc1cccc(C(=O)CN2C(=O)COc3ccccc32)c1`, the Kd in assay [2] is 11.3 µM; in assay [1], 13 µM; in assay [3] it was 53 µM.

For `O=C(Cn1c(=O)oc2ccccc21)c1cccc2ccccc12`, the Kd in assay [2] was 6.5 µM; in assay [1], 3 µM; in assay [3] it was 29.9 µM.

For `Nc1ccc2c(c1)sc(=O)n2CC(=O)c1ccc2ccccc2c1`, the Kd in assay [1] is 4.9 µM; in assay [3], > 200 µM.

In the case of `N#Cc1ccc2oc(=O)n(CC(=O)c3c[nH]c4ccccc34)c2c1`, the Kd in assay [2] amounted to 4.6 µM; in assay [1] it was 96.7 µM; in assay [3] it was 46.9 µM.

On to `O=C(Cn1c(=O)oc2ccc([N+](=O)[O-])cc21)N1CCC(N2CCCC2)CC1`, for which the Kd in assay [2] was 55.8 µM; in assay [1] it was 16.8 µM.

On to `CCCN1C(=O)C(O)(CC(=O)c2cccc3ccccc23)c2ccccc21` (configuration not stated), for which the Kd stood at 21.1 µM in assay [2], 23 µM in assay [1] and 20.4 µM in assay [3].

As to `CCCN1C(=O)C(O)(CC(=O)c2cc(Br)c(Br)o2)c2cc(Cl)ccc21` (configuration not stated), the Kd in assay [1] was determined as 15.4 µM; in assay [3], 16 µM.

Turning to `CN(C)c1ccc(C(=O)Cn2c(=O)oc3ccccc32)cc1`, the values for the Kd in assay [1] and in assay [3] were 11.9 µM and 36.5 µM, respectively.

On to `COc1ccc2oc(=O)n(CC(=O)c3ccc4ccccc4c3)c2c1`, for which the Kd in assay [2] turned out to be 1.5 µM; in assay [1], 1.5 µM; in assay [3], 59.5 µM.

Turning to `O=C(Cn1c(=O)oc2ccccc21)c1c[nH]c2ccccc12`, the Kd in assay [2] worked out at 21 µM; in assay [1], 1.9 µM; in assay [3], 9.3 µM.

For the molecule `COc1cccc(C(=O)Cn2c(=O)oc3ccc(F)cc32)c1`, the Kd in assay [1] amounted to 6.2 µM; in assay [3], 3.4 µM.

With `COCCCNC(=O)Cc1c(C)c2c(O)cc(C)cc2oc1=O`, the Kd in assay [1] worked out at 26 µM.

Regarding `COc1ccc2oc(=O)n(CC(=O)c3ccc(OC)c(OC)c3)c2c1`, the Kd was 11.3 µM in assay [2], 5.5 µM in assay [1] and 3.9 µM in assay [3].

Take `O=C(Cn1c(=O)oc2ccc(Br)cc21)c1ccc2ccccc2c1`: the Kd in assay [2] turned out to be 14.8 µM; in assay [1], 5.8 µM; in assay [3], 9.5 µM.

For the molecule `COc1cccc(C(=O)Cn2c(=O)oc3ccc(OC)cc32)c1`, the results for the Kd in assay [2], in assay [1] and in assay [3] were 15.6 µM, 7.7 µM and 17.2 µM, respectively.

In the case of `COc1ccc2oc(=O)n(CC(=O)c3ccc(N(C)C)cc3)c2c1`, the results for the Kd in assay [2], in assay [1] and in assay [3] were 2.7 µM, 15.5 µM and 6.1 µM, respectively.

On to `O=C(Cn1c(=O)oc2ccccc21)Nc1cccc2ccccc12`, for which the Kd was 0.8 µM in assay [2], 29 µM in assay [1] and > 200 µM in assay [3].

`CCCN1C(=O)C(O)(CC(=O)c2ccc3c(c2)CCCC3)c2ccccc21` (configuration not stated): the Kd in assay [2] turned out to be 89.5 µM; in assay [1], 50.5 µM; in assay [3] it was 7.2 µM.

Regarding `O=C(Cn1c(=O)sc2cc([N+](=O)[O-])ccc21)c1ccc2ccccc2c1`, the Kd in assay [2] was 123 µM; in assay [1], 26.8 µM.

`CN(C)c1ccc(C(=O)Cn2c(=O)oc3ccc(F)cc32)cc1`: the Kd in assay [2] worked out at 34.6 µM; in assay [1], 90.1 µM; in assay [3], 78.1 µM.

For the molecule `O=C(Cn1c(=O)oc2ccc(F)cc21)c1c[nH]c2ccccc12`, the dissociation constant Kd came to 23.7 µM in assay [2], 5.1 µM in assay [1] and 9.8 µM in assay [3].

In the case of `CN(C)C1CCN(C(=O)Cn2c(=O)oc3ccccc32)CC1`, the Kd in assay [2] came out at 33.6 µM; in assay [1], 9.5 µM.

As for `N#Cc1ccc2oc(=O)n(CC(=O)c3ccc4ccccc4c3)c2c1`, the Kd in assay [2] was found to be 71.5 µM; in assay [1] it was 101 µM.

For the molecule `COc1ccccc1[C@@H]1NC(=O)c2c(sc3c2CCN(C)C3)N1`, the Kd in assay [1] was found to be 53.2 µM.

As for `COc1cccc(C(=O)Cn2c(=O)oc3ccc(C#N)cc32)c1`, the Kd in assay [2] stood at 42.1 µM; in assay [3] it was 19.6 µM.

For the molecule `C=CCN1C(=O)C(O)(CC(=O)c2ccc3ccccc3c2)c2ccccc21` (configuration not stated), the Kd in assay [2] was determined as 24.5 µM; in assay [1] it was 31.7 µM.

For orientation: Kd means the free concentration of one partner at which half of the binding sites on the other are occupied at equilibrium, for simple one-to-one binding.

For the origin of these results see ChEMBL document CHEMBL4359913, “Identification and characterization of benzo[d]oxazol-2(3H)-one derivatives as the first potent and selective small-molecule inhibitors of chromodomain protein CDYL” (Eur J Med Chem, 2019).
